# Only some compounds are listed: those with a hit (about 2.3% of all), similar ones and a draw of the others.
# TRPC4 block: inhibitors of mouse TRPC4 channel; B-score at 10 µM; HEK293 TRPC4beta/mu-opioid, DAMGO-evoked Fluo4 calcium flux; active compounds read low; 0.39% of 300,000 active;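 active means B-score over 3 SD under the library average, no early fluorescence shift, positive overall ratio signal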
#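 Material: HEK293 cells with stable TRPC4beta plus mu-opioid receptor expression; probe or stimulus: DAMGO in two steps, submaximal then maximal; technique: Fluo4 calcium fluorescence by kinetic imaging, 5 s 1 Hz baseline; measure: integrated fluorescence ratio relative to baseline, converted to per-well B score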
# TRPC6 inhibitor: mouse TRPC6 channel inhibition; AID 2553; 1.1% of 310,000 active; HEK293-TRPC6, membrane potential dye, ACh-evoked depolarization; active compounds read low; Q61143; B-score at 10 µM;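 active means B-score under library mean minus 3 SD, initial fluorescence not abnormally high, positive integrated signal ratio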;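 further: B-score derived from integrated fluorescence ratio over the kinetic read; more negative B-score means stronger inhibition of depolarization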
# Target sequence (Q61143 whole entry, looked up): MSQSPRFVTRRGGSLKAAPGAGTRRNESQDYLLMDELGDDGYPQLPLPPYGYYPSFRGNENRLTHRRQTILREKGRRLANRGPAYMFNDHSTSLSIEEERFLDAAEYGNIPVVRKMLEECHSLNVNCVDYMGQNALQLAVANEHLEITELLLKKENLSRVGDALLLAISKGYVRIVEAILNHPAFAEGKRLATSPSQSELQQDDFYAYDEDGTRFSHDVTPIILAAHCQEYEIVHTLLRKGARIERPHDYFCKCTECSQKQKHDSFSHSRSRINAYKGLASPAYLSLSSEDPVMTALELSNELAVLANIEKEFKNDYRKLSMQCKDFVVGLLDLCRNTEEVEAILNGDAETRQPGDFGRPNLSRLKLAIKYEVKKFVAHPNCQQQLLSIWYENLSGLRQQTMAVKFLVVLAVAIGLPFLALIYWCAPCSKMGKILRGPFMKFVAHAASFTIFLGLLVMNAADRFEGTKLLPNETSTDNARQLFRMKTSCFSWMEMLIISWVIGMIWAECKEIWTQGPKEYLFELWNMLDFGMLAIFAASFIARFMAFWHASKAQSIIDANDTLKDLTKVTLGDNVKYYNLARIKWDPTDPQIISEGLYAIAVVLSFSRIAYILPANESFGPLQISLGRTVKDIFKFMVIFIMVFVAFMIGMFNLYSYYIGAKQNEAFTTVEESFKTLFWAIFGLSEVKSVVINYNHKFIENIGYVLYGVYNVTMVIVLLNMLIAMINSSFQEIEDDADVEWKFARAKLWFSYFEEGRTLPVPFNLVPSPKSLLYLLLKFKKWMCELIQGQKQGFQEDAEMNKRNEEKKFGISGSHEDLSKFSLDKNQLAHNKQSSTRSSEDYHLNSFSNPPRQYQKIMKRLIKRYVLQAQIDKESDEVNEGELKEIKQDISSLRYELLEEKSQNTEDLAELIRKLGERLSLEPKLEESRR
# TRPC4 potent: TRPC4 (mouse) allosteric potentiation. Q9QUQ5. HEK293 TRPC4beta/mu-opioid, DAMGO EC20, Fluo-4 Ca2+ flux; active compounds read high. B-score at 10 µM. 0.42% of 310,000 active;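 active means B-score of calcium response area above 5 SD of library B-scores, with initial fluorescence ratio within 5 SD of library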
# TRPC4 act: TRPC4 (mouse) channel activation; HEK293 TRPC4beta/mu-opioid, Fluo4 calcium fluorescence; active compounds read high; B-score at 10 µM; 0.49% of 310,000 active; AID 2237;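 active means B-score above 5 SD of library B-scores, and initial fluorescence ratio not above library mean plus 5 SD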;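 further: positive B-score marks a calcium rise read as TRPC4 activation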
#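 Test system: HEK293 cells stably co-expressing mouse TRPC4beta and mu-opioid receptor | Schedule: Fluo4 dye loading 45 min at room temperature, 110 s recording | Measured by: Kinetic Fluo4 calcium fluorescence, 5 s baseline at 1 Hz | Evaluation: B score of integrated ratio | Controls: Buffer (low) and maximal DAMGO (high)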
# TRPC6 act: activates the mouse TRPC6 cation channel; Q61143; AID 2550; 0.13% of 310,000 active; HEK293-TRPC6 membrane potential dye fluorescence; active compounds read high; B-score at 10 µM;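 active means B-score of the integrated fluorescence ratio above library mean plus 3 SD, and starting fluorescence ratio within library mean plus 5 SD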;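 further: higher score means more depolarization so channel activation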
# TRPC4 sel inh 2: second check of whether TRPC6 inhibitors also affect mouse TRPC4 | inhibition, % at 10 µM | HEK293 TRPC4/MOR, membrane potential dye fluorescence; channel activated by saturating DAMGO dose | 42% of 920 active | shares compounds with TRPC6 inhibitor;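 active means compounds whose fluorescence signal differed from control wells by over 3 SD, either direction, in both duplicate plates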
# TRPC4 spec: tests whether TRPC6 inhibitors also affect mouse TRPC4. shares compounds with TRPC6 inhibitor. HEK293 TRPC4/mu-opioid, membrane potential fluorescence. activity change, negative = inhibition, % at 10 µM. 61% of 920 active;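 active means rise or fall in signal beyond 3 SD of buffer-only wells in both replicate plates, either sign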;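 further: integrated kinetic ratio of fluorescence range over baseline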
# HEK293 MPD ctr 2-1: parental HEK293 nonspecific activity of TRPC6 inhibitors, second screen | signal change vs control, % at 10 µM | AID 2779 | parental HEK293 membrane potential dye fluorescence; maximal acetylcholine challenge after compound addition | shares compounds with TRPC6 inhibitor | 31% of 920 active;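 active means membrane potential signal moving either way by over 3 SD of the maximum-effect control, in both duplicate plates, meaning non-specific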
# HEK293 MPD ctr-1: counter-screen for TRPC6 inhibitors: effect in parental HEK293 cells | shares compounds with TRPC6 inhibitor | parental HEK293 membrane potential dye fluorescence | membrane potential signal change, % at 10 µM | 60% of 920 active | AID 2780;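 active means membrane potential signal shifting up or down by more than 3 SD of buffer-only wells, on both duplicate plates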
# HEK293 MPD ctr-2: checks TRPC6 modulator effects in parental HEK293 cells; shares compounds with TRPC6 inhibitor; membrane potential dye fluorescence; membrane potential signal change, % at 10 µM; 51% of 2,400 active;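 active means membrane potential signal moves up or down beyond 5 SD from buffer-only wells, on both duplicate plates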
# HEK293 MPD ctr 2-2: second check of TRPC6 modulator effects in parental HEK293 cells; shares compounds with TRPC6 inhibitor; membrane potential dye fluorescence; after compound, maximal acetylcholine stimulation; inhibition, % at 10 µM; 14% of 2,400 active; AID 488926;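 active means membrane potential signal drops by more than 5 SD from the mean control signal, in both duplicate plates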
# TRPC4 ctr mod: tests whether TRPC6 modulators also affect mouse TRPC4. shares compounds with TRPC6 inhibitor. HEK293 TRPC4/mu-opioid, membrane potential fluorescence. percent change from control (negative = decrease, positive = increase), % at 10 µM. 69% of 2,400 active. AID 488927;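 active means membrane potential signal moved up or down beyond 5 SD of buffer control wells, in both duplicate plates, actives on both sides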
# TRPC4/MOR inh 2: mouse TRPC4 off-target activity of TRPC6 modulators, second screen; HEK293 TRPC4/mu-opioid, membrane potential dye fluorescence; stimulated with maximal-effect DAMGO; shares compounds with TRPC6 inhibitor; inhibition, % at 10 µM; 55% of 2,400 active;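 active means drop in membrane potential signal beyond 5 SD of the control wells in both duplicate plates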;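 further: TRPC4 counter screen for TRPC6 hits run under conditions tuned for TRPC6 not TRPC4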
# TRPC6 block conf: mouse TRPC6 inhibitor confirmation | shares compounds with TRPC6 inhibitor | HEK293-TRPC6, membrane potential dye, ACh-evoked depolarization | inhibition, % at 10 µM | 43% of 3,300 active | AID 488960;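 active means fluorescence ratio falls more than 5 SD below the full-stimulation control mean, in both duplicate runs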;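 further: integrated fluorescence ratio of peak minus minimum over baseline after agonist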
# TRPC6 act conf: mouse TRPC6 activator confirmation; shares compounds with TRPC6 inhibitor; HEK293-TRPC6 membrane potential dye fluorescence, FDSS; activation, % at 10 µM; 11% of 2,800 active; AID 488961;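 active means ratio signal rise beyond 5 SD above unstimulated control wells' mean, seen in both duplicate runs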
# A number is an active result; i = inactive; nt = not tested or not shown; ! = a repeat was not active.
SMILES,TRPC4 block,TRPC6 inhibitor,TRPC4 potent,TRPC4 act,TRPC6 act,HEK293 MPD ctr-2,HEK293 MPD ctr 2-2,TRPC4 ctr mod,TRPC4/MOR inh 2,TRPC6 block conf,TRPC6 act conf,others
Cc1ccccc1C(=O)NCCSc1ccccc1,i,-7.5,i,i,i,nt,nt,nt,nt,i,i,TRPC4 sel inh 2=i;TRPC4 spec=3.9%;HEK293 MPD ctr 2-1=i;HEK293 MPD ctr-1=2.1%
O=C(NC(=S)NNC(=O)c1ccc(Cl)cc1Cl)c1cccnc1,i,i,i,i,i,nt,nt,nt,nt,nt,nt,
Cc1nc(SCC(=O)Nc2cc(C(N)=O)cc(C(N)=O)c2)c2c(C)c(C)sc2n1,i,i,i,i,i,nt,nt,nt,nt,nt,nt,
CC(C)c1ccc(/C=C/C(=O)NC2CCCCC2)cc1,i,i,i,i,i,nt,nt,nt,nt,nt,nt,
COC(=O)c1c(NC(=O)C(C)C)sc(C(=O)N2CCOCC2)c1C,i,i,i,i,i,nt,nt,nt,nt,nt,nt,
NCCC(=O)N1c2ccccc2Sc2ccc(Cl)cc21,i,i,i,i,i,nt,nt,nt,nt,nt,nt,
O=c1c2cc(Br)ccc2nc2n1CCCCC2,i,-7.8,i,i,i,nt,nt,nt,nt,i,i,TRPC4 sel inh 2=i;TRPC4 spec=i;HEK293 MPD ctr 2-1=i;HEK293 MPD ctr-1=i
CN(C)CCC(Oc1ccccc1OCc1ccccc1)c1ccccc1 (centres undefined),i,-5.86,i,i,i,257.0%,i,49.0%,85.0%,43.5%,nt,
Cc1cc(C)nc(/N=C(\N)Nc2ccc(SC(F)F)cc2)n1,i,-6.4,i,43,i,-132%,i,-23%,48%,i,i,
CC(C)Cc1ccc(C2=CSC3=NCCN23)cc1,i,-5.82,i,i,i,94.5%,i,i,55.0%,48.5%,nt,
CC1CCC(C(C)C)C(OC(=O)Cn2c(-c3ccccc3)[n+](C)c3ccccc32)C1 (centres undefined),i,-5.6!,i,i,12,506%,i,110%,60%,63%,176%,
CCN1CCN(c2cc(C)c3cc(NC(=S)NCCN(C)C)ccc3n2)CC1,i,i,i,i,i,nt,nt,nt,nt,nt,nt,
CCCN1CCC(=NNc2ccc(S(=O)(=O)N(CC)CC)cc2[N+](=O)[O-])CC1,i,-5.9,i,i,i,i,i,-11%,51%,46%,i,
COCCNC(=S)N1CCCN(c2nc3cc(C)ccc3cc2C#N)CC1,i,i,i,i,12,i,i,i,34%,nt,136%,
CCC(C)C(NC(=O)C1CCC(C)CC1)C(=O)Nc1cc(OC)ccc1OC (centres undefined),i,i,i,i,i,nt,nt,nt,nt,nt,nt,
O=C(c1ccc2c(=O)n3c(nc2c1)CCCCC3)N1CCN(C(c2ccccc2)c2ccccc2)CC1,i,-11,i,i,i,nt,nt,nt,nt,i,i,TRPC4 sel inh 2=i;TRPC4 spec=-9.3%;HEK293 MPD ctr 2-1=i;HEK293 MPD ctr-1=i
Cc1cccc(N(C(=O)CNC(=O)c2ccco2)C(C(=O)NC2CCCC2)c2cccnc2)c1C (centres undefined),i,i,i,i,i,nt,nt,nt,nt,nt,nt,
O=C(COc1ccccc1F)N1CCN(S(=O)(=O)/C=C/c2ccccc2)CC1,i,i,i,i,i,nt,nt,nt,nt,nt,nt,
O=S(=O)(NCC(O)c1ccccc1)c1cc(Cl)sc1Cl (centres undefined),i,i,i,i,i,nt,nt,nt,nt,nt,nt,
Cc1c(CNCCc2ccc(Cl)cc2)c(C(=O)O)c(C)n1-c1ccccc1,i,i,i,i,i,nt,nt,nt,nt,nt,nt,
O=C(/C=C/c1cn(CC(O)CN2CCCCCC2)c2ccccc12)c1cccs1 (centres undefined),i,-6.1,i,i,i,652%,i,-21%,88%,62%,i,
NC(=O)CSc1nc2cc(Cl)ccc2c(=O)n1C1CCCCC1,i,i,i,i,i,nt,nt,nt,nt,nt,nt,
CCCCN1CC(=O)N2Cc3[nH]c4ccccc4c3C[C@H]2C1=O,i,i,i,i,i,nt,nt,nt,nt,nt,nt,
COc1ccc(-c2nc3ccccc3[nH]2)cc1,i,i,i,i,i,nt,nt,nt,nt,nt,nt,
OCCNCc1ccc(OCc2ccc(Cl)cc2Cl)cc1,i,-6.7,i,i,i,nt,nt,nt,nt,i,nt,TRPC4 sel inh 2=68%;TRPC4 spec=8.3%;HEK293 MPD ctr 2-1=283%;HEK293 MPD ctr-1=11%
SMILES,TRPC4 block,TRPC6 inhibitor,TRPC4 potent,TRPC4 act,TRPC6 act,HEK293 MPD ctr-2,HEK293 MPD ctr 2-2,TRPC4 ctr mod,TRPC4/MOR inh 2,TRPC6 block conf,TRPC6 act conf,others
CN(C)C(=O)c1c([N+](=O)[O-])c(C(C)(C)C)nn1C,i,-6.2,i,i,i,i,i,i,i,i,i,
CC1CCCN1CC#CC(O)(c1ccccc1)c1ccccc1 (centres undefined),-7,-8.69,i,i,i,nt,nt,nt,nt,81.9%,nt,TRPC4 sel inh 2=i;TRPC4 spec=4.5%;HEK293 MPD ctr 2-1=-43.5%;HEK293 MPD ctr-1=8.2%
CCCn1c(Cc2ccccc2)n[nH]c1=S,i,i,i,i,i,nt,nt,nt,nt,nt,nt,
CN(C)CCNC(=O)c1ccc2c(c1)N(Cc1ccc(F)cc1)CCS2,i,-6.41,i,i,i,i,i,i,73.5%,66.0%,i,
Cc1cccc2nc(-c3cccnc3)c(NCCC(C)C)n12,i,-5.5,i,i,i,i,i,-24%,84%,41%,i,
CC(C)NC(=O)c1ccc2c(=O)n(C3CCCC3)c(=S)[nH]c2c1,i,i,i,i,i,nt,nt,nt,nt,nt,nt,
CN(C)N1C(N)=C(C#N)C(c2cccc([N+](=O)[O-])c2)C2=C1CC(C)(C)CC2=O (centres undefined),i,i,i,i,i,nt,nt,nt,nt,nt,nt,
CC(=O)/C(=N/Nc1ccccc1[N+](=O)[O-])N1CCCc2ccccc21,i,-6.6,i,i,i,i,i,i,49%,i,i,
CC(C)OCCCNC(=O)C1CCC(CNS(=O)(=O)c2cccc3nsnc23)CC1 (centres undefined),i,i,i,i,i,nt,nt,nt,nt,nt,nt,
COc1ccc(OC)c(NC(=O)Cn2cc(C=O)c3ccccc32)c1,i,i,i,i,i,nt,nt,nt,nt,nt,nt,
